Tests used:
[1] = commercial extracellular fluid agent, on the order of; ref not given; cited from earlier work
[2] = target: human serum albumin (HSA) (Homo sapiens, UniProt P02768); assay type: physicochemical; conditions: albumin-bound; fit of variable temperature NMRD; (SD)
Procedure, shortened: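 Samples were 0.1 mM Gd complex with 0.67 mM HSA (4.5% w/v) in pH 7.4 HEPES-buffered saline, Gd by ICP-MS. 1H NMRD profiles were recorded on a field-cycling relaxometer at 5, 15, 25 and 35 °C over 0.01–50 MHz (0.0002–1.2 T), with 22 points per curve. Variable-temperature profiles were fitted using a Lipari-Szabo treatment.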

Chain of human serum albumin (HSA) (P02768 25-609): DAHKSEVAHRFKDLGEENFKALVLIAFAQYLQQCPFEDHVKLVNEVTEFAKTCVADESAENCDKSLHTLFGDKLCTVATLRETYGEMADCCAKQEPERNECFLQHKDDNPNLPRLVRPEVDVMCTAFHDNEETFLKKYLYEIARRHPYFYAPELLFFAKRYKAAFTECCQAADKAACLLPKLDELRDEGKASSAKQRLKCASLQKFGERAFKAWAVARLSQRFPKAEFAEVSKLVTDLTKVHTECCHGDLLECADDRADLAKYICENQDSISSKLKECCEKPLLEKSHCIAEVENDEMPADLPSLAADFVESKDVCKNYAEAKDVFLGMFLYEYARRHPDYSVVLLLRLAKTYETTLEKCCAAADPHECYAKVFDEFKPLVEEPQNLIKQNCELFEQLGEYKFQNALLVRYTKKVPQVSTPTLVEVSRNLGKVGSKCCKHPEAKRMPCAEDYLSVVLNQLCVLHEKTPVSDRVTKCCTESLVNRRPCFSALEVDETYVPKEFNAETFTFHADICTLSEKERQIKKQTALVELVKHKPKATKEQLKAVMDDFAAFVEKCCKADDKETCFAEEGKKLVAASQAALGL

Compound: O=C([O-])CN(CCN(CC(=O)[O-])CC(=O)O)CCN(CC(=O)[O-])CC(=O)O.[Gd+3] [Gd-DTPA]
- relaxivity r1 [1]: ~4 mM⁻¹ s⁻¹

Compound: Gd1b
- F^2 (Lipari-Szabo order parameter) [2]: 0.46 (0.01)
- ΔH^‡ (activation energy for water exchange) [2]: 42.3 (4.2) kJ/mol
- Δ^2 (transient zero field splitting parameter) [2]: 3.39 (0.12) 10^18 s^-2
- τv (correlation time of transient ZFS modulation) [2]: 22 (3) ps
